The structures appear in SMILES notation. Starred links: 1 amine or outer side, 2 acyl side, 3 side chain; linkers in the order of their positions; H or OH if unused. Non-standard residues stand in square brackets, D forms with d. Residues, ends and D or L forms follow the SMILES beside them. *: point of attachment. X11 = O=C([C@H](N[*:1])[C@H](O)[C@@H](O)[C@@H](O)CO)[*:2]; X3 = O=C([C@@H](N[*:1])[C@H](O)[C@H](O)[C@@H](O)CO)[*:2]; X10 = O=C([C@H](Cc1ccc2c(c1)OCO2)N[*:1])[*:2]; X4 = O=C([C@H](CC1CC2CCC1CC2)N[*:1])[*:2]; X5 = CC1CCC(C[C@@H](N[*:1])C(=O)[*:2])CC1; X6 = CC1CCC(C[C@H](N[*:1])C(=O)[*:2])CC1; Phe(3-F) = N[C@@H](Cc1cccc(F)c1)C(=O)O; Phe(3-I) = N[C@@H](Cc1cccc(I)c1)C(=O)O; NMeCha = CN[C@@H](CC1CCCCC1)C(=O)O; NMeR = CN[C@@H](CCCNC(=N)N)C(=O)O; Cha = N[C@@H](CC1CCCCC1)C(=O)O; NMeM = CN[C@@H](CCSC)C(=O)O; NMeS = CN[C@@H](CO)C(=O)O; NHCH(CH2OH)2 = OCC(CO)N*; NMeA = CN[C@@H](C)C(=O)O; Nle = CCCC[C@H](N)C(=O)O; NHCH2CH2OH = OCCN*

The nature of test [1]: Mean relative potency is the ratio of potencies of 'Ac-(Cha)RAMASL-NH2' and compound, to inhibit MHC class II DRB1*0401. The essentials:
(§1)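 Scintillation proximity competition assay. Test compounds competed against the radioligand, and bound counts were read by scintillation. Ac-(Cha)RAMASL-NH2 was run as standard competitor in every run. Potency is the ratio of standard IC50 to compound IC50.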

A short description of test [2]: Mean relative potency is the ratio of potencies of 'Ac-(Cha)RAMASL-NH2' and compound, to inhibit MHC class II DRB1*0101. The essentials:
as §1

The target of the next test is Cathepsin B (Bos taurus) (UniProt P07688). Briefly: Percent of original compound remaining with cathepsin B after incubation for 4 hrs was determined by HPLC.
The subject of test [3] is T-cell. Briefly: T-cell inhibitory potency relative to the IC50 of a(Cha)AAAKTAAAAa-NH2 iMHC class II DRB1*0101. The format is functional, Homo sapiens.
Test [4] has as its system T-cell. Kind of test: T-cell inhibitory potency relative to the IC50 of a(Cha)AAAKTAAAAa-NH2 in MHC class II DRB1*0401. Format: functional, Homo sapiens.

For the molecule `CSCC[C@H](NC(=O)[C@H](C)NC(=O)[C@H](CCCN=C(N)N)NC(=O)[C@H](CC1CCCCC1)NC(C)=O)C(=O)N[C@@H](C)C(=O)N(C)[C@@H](CO)C(=O)N[C@@H](CC(C)C)C(N)=O` (Ac-[Cha]RAMA[NMeS]L-NH2), the Mean relative potency turned out to be 0.97 in test [1] and 0.5 in test [2].

In the case of `CC[C@@H](C)[C@H](NC(=O)[C@H](C)NC(=O)[C@H](CCCN=C(N)N)NC(=O)[C@H](CC1CCCCC1)NC(C)=O)C(=O)N[C@@H](C)C(=O)N[C@@H](CO)C(=O)N[C@@H](CC(C)C)C(N)=O`, the Mean relative potency in test [1] amounted to 1.01; in test [2], 0.36.

Turning to `CSCC[C@H](NC(=O)[C@H](C)NC(=O)[C@H](CCCN=C(N)N)NC(=O)[C@H](CC1CCC(C)CC1)NC(C)=O)C(=O)N[C@@H](C)C(=O)N[C@@H](CO)C(=O)N[C@@H](CC(C)C)C(N)=O` (stereo partly specified) (Ac-[X6]RAMASL-NH2), the figures for the Mean relative potency in test [1] and in test [2] were 1.71 and 1.37, respectively.

On to `CSCC[C@H](NC(=O)[C@H](C)NC(=O)[C@H](CCCN=C(N)N)NC(=O)[C@H](CC1CCCCC1)NC(C)=O)C(=O)N1CCC[C@@H]1C(=O)N[C@@H](CO)C(=O)N[C@@H](CC(C)C)C(N)=O`, for which the values for the Mean relative potency in test [1] and in test [2] were 0.7 and 1.37, respectively.

On to `CC(=O)N[C@@H](CC1CCCCC1)C(=O)N[C@@H](CCCN=C(N)N)C(=O)N[C@@H](C)C(=O)N[C@@H](CC(C)C)C(=O)N[C@@H](C)C(=O)N[C@@H](CO)C(=O)N[C@@H](CC(C)C)C(N)=O` (Ac-[Cha]RALASL-NH2), for which the Mean relative potency was 0.54 in test [1] and 0.55 in test [2].

Turning to `CSCC[C@H](NC(=O)[C@H](CCSC)NC(=O)[C@H](CCCN=C(N)N)NC(=O)[C@H](CC1CCCCC1)NC(C)=O)C(=O)N[C@@H](C)C(=O)NC(CO)CO` (Ac-[Cha]RMMA-{NHCH(CH2OH)2}), the Mean relative potency in test [1] stood at 1.55; in test [2], 0.68.

For the molecule `CSCC[C@H](NC(=O)[C@H](C)NC(=O)[C@H](CCCN=C(N)N)NC(=O)[C@H](Cc1cccc(I)c1)NC(C)=O)C(=O)N[C@@H](C)C(=O)N[C@@H](CO)C(=O)N[C@@H](CC(C)C)C(N)=O` (Ac-[Phe(3-I)]RAMASL-NH2), the Mean relative potency is 1.56 in test [1] and 0.61 in test [2].

As for `CSCC[C@H](NC(=O)[C@H](CCSC)NC(=O)[C@H](CCCN=C(N)N)NC(=O)[C@H](CC1CCCCC1)NC(C)=O)C(=O)N[C@@H](C)C(N)=O` (Ac-[Cha]RMMA-NH2), the values for the Mean relative potency in test [1] and in test [2] were 0.15 and 0.59, respectively.

In turn, `CSCC[C@H](NC(=O)[C@H](C)NC(=O)[C@H](CCCN=C(N)N)NC(=O)[C@H](CC1CCCCC1)NC(C)=O)C(=O)N[C@H](C)C(=O)N[C@@H](CO)C(=O)N(C)[C@@H](CC(C)C)C(N)=O` registered a % remaining at Cathepsin B (Bos taurus) of 0%. The results for the Mean relative potency in test [1] and in test [2] were 0.77 and 0.85, respectively.

As for `CSCC[C@H](NC(=O)[C@H](C)NC(=O)[C@H](CCCN=C(N)N)NC(=O)[C@H](Cc1ccc2c(c1)OCO2)NC(C)=O)C(=O)N[C@@H](C)C(=O)N[C@@H](CO)C(=O)N[C@@H](CC(C)C)C(N)=O` (Ac-[X10]RAMASL-NH2), the values for the Mean relative potency in test [1] and in test [2] were 1.65 and 1.31, respectively.

With `CSCC[C@H](NC(=O)[C@H](CCSC)NC(=O)[C@H](CCCN=C(N)N)NC(=O)[C@H](CC1CCCCC1)NC(C)=O)C(=O)N[C@@H](C)C(=O)N[C@@H](CO)C(N)=O` (Ac-[Cha]RMMAS-NH2), the Mean relative potency in test [1] was found to be 0.85; in test [2], 1.38.

In the case of `CSCC[C@H](NC(=O)[C@H](C)NC(=O)[C@H](CCCN=C(N)N)NC(=O)[C@H](CC1CC2CCC1C2)NC(C)=O)C(=O)N[C@@H](C)C(=O)N[C@@H](CO)C(=O)N[C@@H](CC(C)C)C(N)=O` (stereo in doubt; 6), the Mean relative potency in test [1] worked out at 0.92; in test [2], 0.96.

On to `CSCC[C@H](NC(=O)[C@H](c1ccccc1)N(C)C(=O)[C@H](CCCN=C(N)N)NC(=O)[C@H](CC1CCCCC1)NC(C)=O)C(=O)N(C)[C@@H](C)C(=O)N[C@@H](CO)C(=O)N[C@H](C(N)=O)C(C)(C)C`, for which the T-cell inhibition was determined as 7.8 with T-cell [3] and 2.5 with T-cell [4].

For the molecule `CSCC[C@H](NC(=O)[C@H](C)NC(=O)[C@H](CCCN=C(N)N)NC(=O)[C@@H](CC1CC2CCC1C2)NC(C)=O)C(=O)N[C@@H](C)C(=O)N[C@@H](CO)C(=O)N[C@@H](CC(C)C)C(N)=O` (stereo partly specified), the Mean relative potency in test [1] worked out at 1.53; in test [2], 1.31.

With `CSCC[C@H](NC(=O)[C@H](C)NC(=O)[C@H](CCCN=C(N)N)N(C)C(=O)[C@H](CC1CCCCC1)NC(C)=O)C(=O)N[C@@H](C)C(=O)N[C@@H](CO)C(=O)N[C@@H](CC(C)C)C(N)=O` (Ac-[Cha][NMeR]AMASL-NH2), the Mean relative potency in test [1] and in test [2] was 0.001 throughout.

As for `CSCC[C@H](NC(=O)[C@H](C)NC(=O)[C@H](CCCN=C(N)N)NC(=O)[C@H](CC1CC2CCC1CC2)NC(C)=O)C(=O)N[C@@H](C)C(=O)N[C@@H](CO)C(=O)N[C@@H](CC(C)C)C(N)=O` (stereo partly specified) (Ac-[X4]RAMASL-NH2), the Mean relative potency in test [1] came out at 1.22; in test [2] it was 0.68.

In the case of `CSCC[C@H](NC(=O)[C@H](CCSC)NC(=O)[C@H](CCCN=C(N)N)NC(=O)[C@H](CC1CCCCC1)NC(C)=O)C(=O)N[C@@H](C)C(=O)N[C@@H](CO)C(=O)N[C@@H](CC(C)C)C(N)=O` (Ac-[Cha]RMMASL-NH2), the Mean relative potency in test [1] is 0.88; in test [2], 1.05.

Regarding `CSCC[C@H](NC(=O)[C@H](C)NC(=O)[C@H](CCCN=C(N)N)NC(=O)[C@H](Cc1cccc(F)c1)NC(C)=O)C(=O)N[C@@H](C)C(=O)N[C@@H](CO)C(=O)N[C@@H](CC(C)C)C(N)=O` (Ac-[Phe(3-F)]RAMASL-NH2), the values for the Mean relative potency in test [1] and in test [2] were 1.19 and 0.17, respectively.

As to `CCCC[C@H](NC(=O)[C@H](C)NC(=O)[C@H](CCCN=C(N)N)NC(=O)[C@H](CC1CCCCC1)NC(C)=O)C(=O)N[C@@H](C)C(=O)N[C@@H](CO)C(=O)N[C@@H](CC(C)C)C(N)=O` (Ac-[Cha]RA[Nle]ASL-NH2), the Mean relative potency in test [1] was 0.4; in test [2], 0.77.

With `CSCC[C@H](NC(=O)[C@H](C)NC(=O)[C@H](CCCN=C(N)N)NC(=O)[C@H](CC1CCCCC1)NC(C)=O)C(=O)N1CCCC[C@@H]1C(=O)N[C@@H](CO)C(=O)N[C@@H](CC(C)C)C(N)=O`, the Mean relative potency in test [1] turned out to be 1.08; in test [2], 0.55.

As to `CSCC[C@H](NC(=O)[C@H](C)NC(=O)[C@H](CCCN=C(N)N)NC(=O)[C@@H](CC1CCC(C)CC1)NC(C)=O)C(=O)N[C@@H](C)C(=O)N[C@@H](CO)C(=O)N[C@@H](CC(C)C)C(N)=O` (stereo partly specified) (Ac-[X5]RAMASL-NH2), the Mean relative potency in test [1] is 0.93; in test [2], 1.17.

For `CSCC[C@H](NC(=O)[C@H](C)N(C)C(=O)[C@H](CCCN=C(N)N)NC(=O)[C@H](CC1CCCCC1)NC(C)=O)C(=O)N[C@@H](C)C(=O)N[C@@H](CO)C(=O)N[C@@H](CC(C)C)C(N)=O` (Ac-[Cha]R[NMeA]MASL-NH2), the figures for the Mean relative potency in test [1] and in test [2] were 0.56 and 1.02, respectively.

For the molecule `CSCC[C@H](NC(=O)[C@H](C)NC(=O)[C@H](CCCN=C(N)N)NC(=O)[C@H](CC1CCCCC1)N(C)C(C)=O)C(=O)N[C@@H](C)C(=O)N[C@@H](CO)C(=O)N[C@@H](CC(C)C)C(N)=O` (Ac-[NMeCha]RAMASL-NH2), the Mean relative potency in test [1] is 0.67; in test [2], 0.25.

With `CSCC[C@H](NC(=O)[C@H](CCCN=C(N)N)NC(=O)[C@H](CC1CCCCC1)NC(C)=O)C(=O)N[C@@H](CCSC)C(=O)N[C@H](C=O)[C@H](O)[C@H](O)[C@@H](O)CO` (Ac-[Cha]RMM[X3]-aldehyde), the Mean relative potency in test [1] came to 0.16; in test [2] it was 0.12.

`CSCC[C@H](NC(=O)[C@H](CCSC)NC(=O)[C@H](CCCN=C(N)N)NC(=O)[C@H](CC1CCCCC1)NC(C)=O)C(=O)N[C@@H](C)C(=O)NCCO` (Ac-[Cha]RMMA-NHCH2CH2OH): the values for the Mean relative potency in test [1] and in test [2] were 1.04 and 0.33, respectively.

In the case of `CSCC[C@@H](C(=O)N[C@@H](C)C(=O)N[C@@H](CO)C(=O)N[C@@H](CC(C)C)C(N)=O)N(C)C(=O)[C@H](C)NC(=O)[C@H](CCCN=C(N)N)NC(=O)[C@H](CC1CCCCC1)NC(C)=O` (Ac-[Cha]RA[NMeM]ASL-NH2), the Mean relative potency was 0.005 in test [1] and 0.046 in test [2].

For the molecule `CSCC[C@H](NC(=O)[C@H](C)NC(=O)[C@H](CCCN=C(N)N)NC(=O)[C@H](CC1CC2CCC1C2)NC(C)=O)C(=O)N[C@@H](C)C(=O)N[C@@H](CO)C(=O)N[C@@H](CC(C)C)C(N)=O` (stereo in doubt; 2), the figures for the Mean relative potency in test [1] and in test [2] were 1.71 and 0.52, respectively.

For `CSCC[C@H](NC(=O)[C@H](C)NC(=O)[C@H](CCCN=C(N)N)NC(=O)[C@H](CC1CCCCC1)NC(C)=O)C(=O)N[C@H](C)C(=O)N[C@@H](CO)C(=O)N[C@@H](CC(C)C)C(=O)N(C)C`, the Mean relative potency amounted to 1.6 in test [1] and 1.4 in test [2].

Turning to `CSCC[C@H](NC(=O)[C@H](C)NC(=O)[C@H](CCCN=C(N)N)NC(=O)[C@H](CC1CCCCC1)NC(C)=O)C(=O)N[C@H](C)C(=O)N[C@@H](CO)C(=O)N[C@H](C(N)=O)C(C)(C)C`, the Mean relative potency in test [1] stood at 1.46; in test [2], 1.64.

Consider `CSCC[C@H](NC(=O)[C@H](CCCN=C(N)N)NC(=O)[C@H](CC1CCCCC1)NC(C)=O)C(=O)N[C@@H](CCSC)C(=O)N[C@@H](C=O)[C@H](O)[C@@H](O)[C@@H](O)CO` (Ac-[Cha]RMM[X11]-aldehyde), for which the results for the Mean relative potency in test [1] and in test [2] were 0.81 and 0.5, respectively.
